{"source": "ChEMBL document CHEMBL1125331", "about": "“6-Hydroxy-3-n-propyl-2,3,4,5-tetrahydro-1H-3-benzazepine and analogs: new centrally acting 5-HT1A receptor agonists” (J Med Chem, 1992)", "key": {"[1]": {"target": "T1, 5-hydroxytryptamine receptor 1A (Rattus norvegicus, UniProt P19327)", "T1 sequence (P19327 whole entry)": "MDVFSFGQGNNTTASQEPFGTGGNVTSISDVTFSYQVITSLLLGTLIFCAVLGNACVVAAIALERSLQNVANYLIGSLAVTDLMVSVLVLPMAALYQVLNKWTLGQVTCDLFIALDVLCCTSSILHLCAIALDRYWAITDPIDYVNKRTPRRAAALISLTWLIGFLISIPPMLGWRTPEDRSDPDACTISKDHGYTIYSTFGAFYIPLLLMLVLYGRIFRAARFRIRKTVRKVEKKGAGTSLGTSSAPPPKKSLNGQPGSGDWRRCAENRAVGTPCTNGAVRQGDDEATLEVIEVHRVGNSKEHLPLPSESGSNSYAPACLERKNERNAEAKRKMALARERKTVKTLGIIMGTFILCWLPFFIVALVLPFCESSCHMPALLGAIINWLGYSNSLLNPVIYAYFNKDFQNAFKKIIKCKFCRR", "assay": "Inhibitory activity against 5-hydroxytryptamine 1A receptor in rats, using [3H]8-OH-DPAT as radioligand", "procedure,_shortened": "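Rat whole-brain membranes (minus brainstem and cerebellum) in 50 mM Tris pH 8.0 with 120 mM NaCl, 4 mM CaCl2, 4 mM MgCl2 and 10 μM pargyline. Rapid filtration, then scintillation counting. Nonspecific binding defined with 10 μM 5-HT. IC50 by semi-log plot and linear regression.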"}, "[2]": {"target": "D(2) dopamine receptor (Rattus norvegicus, UniProt P61169)", "sequence (P61169 whole entry)": "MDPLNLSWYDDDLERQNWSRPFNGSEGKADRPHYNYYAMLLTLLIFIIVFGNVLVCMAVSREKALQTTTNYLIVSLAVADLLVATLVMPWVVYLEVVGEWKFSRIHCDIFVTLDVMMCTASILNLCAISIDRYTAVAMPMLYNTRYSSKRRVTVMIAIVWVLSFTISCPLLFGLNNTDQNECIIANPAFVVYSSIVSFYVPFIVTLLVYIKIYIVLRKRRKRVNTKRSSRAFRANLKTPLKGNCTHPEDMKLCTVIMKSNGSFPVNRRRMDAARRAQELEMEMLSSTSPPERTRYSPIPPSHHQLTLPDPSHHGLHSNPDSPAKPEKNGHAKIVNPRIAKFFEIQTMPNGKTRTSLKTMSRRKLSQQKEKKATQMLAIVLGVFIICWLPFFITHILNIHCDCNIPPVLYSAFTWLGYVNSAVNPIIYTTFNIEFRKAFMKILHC", "assay": "Inhibitory activity against Dopamine receptor D2 in rats using [3H]spiperone as radioligand", "procedure,_shortened": "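Rat striatal membranes in 50 mM potassium phosphate buffer pH 7.4 were incubated with 0.5 nM [3H]spiperone for 10 min at 37 °C. Specific binding was defined with 10 μM 6,7-ADTN.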"}, "[3]": {"system": "Rattus norvegicus", "assay": "Effect evaluated in vivo on 5-HTP accumulation in limbic system at a dose 3.1 umol/kg (s.c.)", "type": "functional", "procedure,_shortened": "(§1)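 Male Sprague-Dawley rats (200–300 g) were pretreated with reserpine 5 mg/kg sc 18 h before. Test compound was given sc at 5 mL/kg in neutral solution. 5-HT synthesis rate was indexed by […] 5-HTP accumulation after decarboxylase inhibition with NSD 1015, measured by HPLC-electrochemical detection. Dose-response used 4–6 dose levels, n = 4.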"}, "[4]": {"system": "Rattus norvegicus", "assay": "Effect evaluated in vivo on 5-HTP accumulation in limbic system at a dose 50 umol/kg (s.c.)", "type": "functional", "procedure,_shortened": "as §1"}, "[5]": {"system": "Rattus norvegicus", "assay": "Effect evaluated in vivo on 5-HTP accumulation in limbic system at a dose 6.25 umol/kg (p.o.)", "type": "functional", "procedure,_shortened": "(§2)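 Oral dosing in male Sprague-Dawley rats (200–300 g) pretreated with reserpine 5 mg/kg sc 18 h before. After decarboxylase inhibition with NSD 1015, brain 5-HTP or dopa accumulation (HPLC-electrochemical detection) indexed 5-HT synthesis, DA synthesis (limbic) or NE synthesis (hemispheres, mainly cortex).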"}, "[6]": {"system": "Rattus norvegicus", "assay": "Effect evaluated in vivo on NE synthesis in NE-rich hemispheres at a 0.78 dose uM/kg(sc)", "type": "functional", "procedure,_shortened": "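Rats pretreated with reserpine 5 mg/kg sc 18 h before received test compound sc at 5 mL/kg in neutral solution. After decarboxylase inhibition with NSD 1015, dopa accumulation in hemispheres (mainly cortex) was measured by HPLC-electrochemical detection as an index of NE synthesis. Dose-response used 4–6 dose levels, n = 4.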"}, "[7]": {"system": "Rattus norvegicus", "assay": "Effect evaluated in vivo on 5-HTP accumulation in corpus striatum at a dose 100 umol/kg (p.o.)", "type": "functional", "procedure,_shortened": "(§3)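 Male Sprague-Dawley rats (200–300 g) were pretreated with reserpine 5 mg/kg sc 18 h beforehand. Test drug was given at neutral pH, 5 mL/kg. Aromatic amino acid decarboxylase was blocked with NSD 1015. 5-HTP in the dissected brain region was assayed by HPLC with electrochemical detection.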"}, "[8]": {"system": "Rattus norvegicus", "assay": "Effect evaluated in vivo on 5-HTP accumulation in corpus striatum at a dose 12.5 umol/kg (s.c.)", "type": "functional", "procedure,_shortened": "as §3"}, "[9]": {"system": "Rattus norvegicus", "assay": "Effect evaluated in vivo on 5-HTP accumulation in corpus striatum at a dose 25 umol/kg (p.o.)", "type": "functional", "procedure,_shortened": "as §3"}, "[10]": {"system": "Rattus norvegicus", "assay": "Effect evaluated in vivo on 5-HTP accumulation in corpus striatum at a dose 3.1 umol/kg (s.c.)", "type": "functional", "procedure,_shortened": "as §3"}, "[11]": {"system": "Rattus norvegicus", "assay": "Effect evaluated in vivo on 5-HTP accumulation in corpus striatum after perioral administration", "type": "functional", "procedure,_shortened": "as §3"}, "[12]": {"system": "Rattus norvegicus", "assay": "Effect evaluated in vivo on 5-HTP accumulation in limbic system after perioral administration", "type": "functional", "procedure,_shortened": "as §3"}, "[13]": {"system": "Rattus norvegicus", "assay": "Effect evaluated in vivo on 5-HTP accumulation in limbic system after subcutaneous administration", "type": "functional", "settings": "sc", "procedure,_shortened": "as §3"}, "[14]": {"system": "Rattus norvegicus", "assay": "Effect evaluated in vivo on NE synthesis in NE-rich hemispheres after perioral administration", "type": "functional", "procedure,_shortened": "as §2"}, "[15]": {"system": "Rattus norvegicus", "assay": "Effect evaluated in vivo on 5-HTP accumulation in corpus striatum at a dose 50 umol/kg (s.c.)", "type": "functional", "procedure,_shortened": "as §3"}, "[16]": {"system": "Rattus norvegicus", "assay": "Effect evaluated in vivo on 5-HTP accumulation in corpus striatum at a dose 6.25 umol/kg (p.o.)", "type": "functional", "procedure,_shortened": "as §3"}, "[17]": {"system": "Rattus norvegicus", "assay": "Effect evaluated in vivo on 5-HTP accumulation in limbic system at a dose 0.78 umol/kg (s.c.)", "type": "functional", "procedure,_shortened": "as §3"}, "[18]": {"system": "Rattus norvegicus", "assay": "Effect evaluated in vivo on 5-HTP accumulation in limbic system at a dose 1.56 umol/kg (p.o.)", "type": "functional", "procedure,_shortened": "as §2"}, "[19]": {"system": "Rattus norvegicus", "assay": "Effect evaluated in vivo on 5-HTP accumulation in limbic system at a dose 100 umol/kg (p.o.)", "type": "functional", "procedure,_shortened": "as §2"}, "[20]": {"system": "Rattus norvegicus", "assay": "Effect evaluated in vivo on 5-HTP accumulation in limbic system at a dose 12.5 umol/kg (s.c.)", "type": "functional", "procedure,_shortened": "as §1"}, "[21]": {"system": "Rattus norvegicus", "assay": "Effect evaluated in vivo on 5-HTP accumulation in limbic system at a dose 25 umol/kg (p.o.)", "type": "functional", "procedure,_shortened": "as §2"}, "[22]": {"system": "Rattus norvegicus", "assay": "Effect evaluated in vivo on 5-HTP accumulation in NE-rich hemispheres after subcutaneous administration", "type": "functional", "settings": "sc", "procedure,_shortened": "as §3"}, "[23]": {"system": "Rattus norvegicus", "assay": "Effect evaluated in vivo on 5-HTP accumulation in NE-rich hemispheres at a 1.56 dose uM/kg(po)", "type": "functional", "procedure,_shortened": "as §3"}, "[24]": {"system": "Rattus norvegicus", "assay": "Effect evaluated in vivo on 5-HTP accumulation in NE-rich hemispheres at a 100 dose uM/kg(po)", "type": "functional", "procedure,_shortened": "as §3"}, "[25]": {"system": "Rattus norvegicus", "assay": "Effect evaluated in vivo on 5-HTP accumulation in NE-rich hemispheres at a 12.5 dose uM/kg(sc)", "type": "functional", "procedure,_shortened": "as §3"}, "[26]": {"system": "Rattus norvegicus", "assay": "Effect evaluated in vivo on 5-HTP accumulation in NE-rich hemispheres at a 25 dose uM/kg(po)", "type": "functional", "procedure,_shortened": "as §3"}, "[27]": {"system": "Rattus norvegicus", "assay": "Effect evaluated in vivo on 5-HTP accumulation in NE-rich hemispheres at a 3.1 dose uM/kg(sc)", "type": "functional", "procedure,_shortened": "as §3"}, "[28]": {"system": "Rattus norvegicus", "assay": "Effect evaluated in vivo on 5-HTP accumulation in NE-rich hemispheres at a 50 dose uM/kg(sc)", "type": "functional", "procedure,_shortened": "as §3"}, "[29]": {"system": "Rattus norvegicus", "assay": "Effect evaluated in vivo on 5-HTP accumulation in NE-rich hemispheres at a 6.25d ose uM/kg(po)", "type": "functional", "procedure,_shortened": "as §3"}, "[30]": {"system": "Rattus norvegicus", "assay": "Effect evaluated in vivo on 5-HTP accumulation in corpus striatum after subcutaneous administration", "type": "functional", "settings": "sc", "procedure,_shortened": "as §3"}, "[31]": {"system": "Rattus norvegicus", "assay": "Effect evaluated in vivo on 5-HTP accumulation in corpus striatum at a dose 0.78 umol/kg (s.c.)", "type": "functional", "procedure,_shortened": "as §3"}, "[32]": {"system": "Rattus norvegicus", "assay": "Effect evaluated in vivo on 5-HTP accumulation in corpus striatum at a dose 1.56 umol/kg (p.o.)", "type": "functional", "procedure,_shortened": "as §3"}, "[33]": {"system": "Rattus norvegicus", "assay": "The compound was tested in vivo for locomotor activity in rats at 50 umol/kg after subcutaneous administration", "type": "functional", "procedure,_shortened": "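Male Sprague-Dawley rats received reserpine 5 mg/kg sc in the neck 18 h before testing. Test compound was given sc in the neck (n = 4). Rats were placed singly in photocell motility meters immediately after dosing, and counts were accumulated over 30 min (tests 9 a.m.–1 p.m.). Gross behaviour, including 5-HT syndrome, was observed throughout.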"}}}
{"smiles": "CCCN1CCc2cccc(OC)c2CC1", "values": [{"measurement": "IC50", "setting": "[1]", "result": 0.063, "unit": "µM"}, {"measurement": "IC50", "setting": "[2]", "result": 3.6, "unit": "µM"}, {"measurement": "Control", "setting": "[3]", "result": 48, "unit": "%"}, {"measurement": "Control", "setting": "[4]", "result": 61, "unit": "%"}, {"measurement": "Control", "setting": "[5]", "result": 77, "unit": "%"}, {"measurement": "Control", "setting": "[6]", "result": 92, "unit": "%"}, {"measurement": "Control", "setting": "[7]", "result": 56, "unit": "%"}, {"measurement": "Control", "setting": "[8]", "result": 48, "unit": "%"}, {"measurement": "Control", "setting": "[9]", "result": 65, "unit": "%"}, {"measurement": "Control", "setting": "[10]", "result": 53, "unit": "%"}, {"measurement": "ED50", "setting": "[11]", "result": 10, "unit": "µmol/kg"}, {"measurement": "ED50", "setting": "[12]", "result": 7, "unit": "µmol/kg"}, {"measurement": "ED50", "setting": "[13]", "result": 1.5, "unit": "µmol/kg"}, {"measurement": "ED50", "setting": "[14]", "result": 13, "unit": "µmol/kg"}, {"measurement": "Control", "setting": "[15]", "result": 63, "unit": "%"}, {"measurement": "Control", "setting": "[16]", "result": 79, "unit": "%"}, {"measurement": "Control", "setting": "[17]", "result": 99, "unit": "%"}, {"measurement": "Control", "setting": "[18]", "result": 99, "unit": "%"}, {"measurement": "Control", "setting": "[19]", "result": 47, "unit": "%"}, {"measurement": "Control", "setting": "[20]", "result": 42, "unit": "%"}, {"measurement": "Control", "setting": "[21]", "result": 58, "unit": "%"}, {"measurement": "ED50", "setting": "[22]", "result": 1.5, "unit": "µmol/kg"}, {"measurement": "Control", "setting": "[23]", "result": 101, "unit": "%"}, {"measurement": "Control", "setting": "[24]", "result": 53, "unit": "%"}, {"measurement": "Control", "setting": "[25]", "result": 48, "unit": "%"}, {"measurement": "Control", "setting": "[26]", "result": 58, "unit": "%"}, {"measurement": "Control", "setting": "[27]", "result": 47, "unit": "%"}, {"measurement": "Control", "setting": "[28]", "result": 58, "unit": "%"}, {"measurement": "Control", "setting": "[29]", "result": 84, "unit": "%"}, {"measurement": "ED50", "setting": "[30]", "result": 1, "unit": "µmol/kg"}, {"measurement": "Control", "setting": "[31]", "result": 74, "unit": "%"}, {"measurement": "Control", "setting": "[32]", "result": 97, "unit": "%"}, {"measurement": "Locomotor activity", "setting": "[33]", "result": 197}]}
